Experiments:
[1] = Inhibition of beta-lactamase AmpC
How it was run: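 Cuvette assay with 1 nM AmpC β-lactamase and 200 µM nitrocefin, Triton X-100 at either 0.00002 or 0.1%. Compound and enzyme preincubated 5 min, then substrate added to start the reaction.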

[2] = Inhibition of chymotrypsin
How it was run: (§1)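 Chymotrypsin (28 nM) preincubated 5 min with inhibitor, then reaction started with 200 µM N-succinyl-Ala-Ala-Pro-Phe p-nitroanilide. In the no-preincubation variant, inhibitor and substrate were mixed first and enzyme was added to start. Progress read at 410 nm.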

[3] = Inhibition of chymotrypsin in presence of 0.1% Triton X-100; how it was run: as §1
[4] = Inhibition of malate dehydrogenase
How it was run: (§2)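 Malate dehydrogenase (2 nM) incubated 5 min with inhibitor, then reaction started with 200 µM oxaloacetic acid plus 200 µM NADH. In the no-preincubation variant, inhibitor, oxaloacetate and NADH were mixed first and enzyme was added last. NADH consumption followed at 340 nm.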

[5] = Inhibition of beta-lactamase AmpC in presence of 0.1% Triton X-100
How it was run: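 Cuvette assay with 1 nM AmpC β-lactamase and 200 µM nitrocefin, Triton X-100 at either 0.00002 or 0.1%. Compound and enzyme preincubated 5 min, then substrate added to start the reaction. Nitrocefin hydrolysis read at 482 nm by UV–visible spectrophotometry at room temperature.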

Cruzipain [6] = molecular target: T1, Cruzipain (Trypanosoma cruzi, UniProt P25779); test: Inhibition of cruzain
T1 sequence (P25779 whole entry): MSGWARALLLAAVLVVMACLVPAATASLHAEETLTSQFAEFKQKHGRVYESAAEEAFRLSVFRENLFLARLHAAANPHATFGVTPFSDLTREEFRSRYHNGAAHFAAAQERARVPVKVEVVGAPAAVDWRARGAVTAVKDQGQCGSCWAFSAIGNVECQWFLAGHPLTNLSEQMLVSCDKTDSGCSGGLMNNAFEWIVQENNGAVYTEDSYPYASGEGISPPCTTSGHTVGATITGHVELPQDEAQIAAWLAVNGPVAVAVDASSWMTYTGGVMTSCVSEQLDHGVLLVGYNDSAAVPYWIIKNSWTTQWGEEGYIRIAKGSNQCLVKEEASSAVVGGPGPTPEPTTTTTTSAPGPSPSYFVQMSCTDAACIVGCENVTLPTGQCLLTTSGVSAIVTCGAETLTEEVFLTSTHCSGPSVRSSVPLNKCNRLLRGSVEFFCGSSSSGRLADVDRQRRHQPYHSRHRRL

Cruzipain [7] = molecular target: T1, Cruzipain; test: Inhibition of cruzain in presence of 0.01% Triton X-100
How it was run: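 Recombinant cruzain (10 nM) in 0.1 M sodium acetate pH 5.5 with 5 mM DTT and 0.01% Triton X-100, substrate 2.5 µM Z-Phe-Arg-AMC. Cleavage read fluorimetrically in 96-well format, excitation 355 nm, emission 460 nm.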

[8] = Inhibition of malate dehydrogenase in presence of 0.1% Triton X-100; how it was run: as §2

Row | Compound | IC50 [1] | IC50 [2] | IC50 [3] | IC50 [4] | IC50 [5] | IC50 (Cruzipain [6]) | IC50 (Cruzipain [7]) | IC50 [8] | Ki [1]
1 | O=C(NCCc1ccccc1)C1CCCN(S(=O)(=O)c2cccc3nsnc23)C1 (stereo not drawn) | > 600 µM | 220 µM | 345 µM | > 600 µM | – | – | – | – | –
2 | O=C(Nc1nc2n(n1)C(c1ccccc1)C=C(c1ccccc1)N2)c1ccco1 (stereo not drawn) | < 600 µM | 7 µM | 27 µM | – | < 600 µM | – | – | – | –
3 | CSCCC(C(=O)O)N1C(=O)c2ccc(C(=O)O)cc2C1=O (racemic) | – | – | – | – | – | – | – | – | 1300 µM
4 | COc1cccc(-c2ccc3ncnc(NCc4ccc(OC)cc4OC)c3c2)c1 | > 600 µM | > 600 µM | – | – | – | – | – | – | –
5 | O=C(O)C(Cc1ccccc1)N1C(=O)c2ccccc2C1=O (racemic) | – | – | – | – | – | – | – | – | 830 µM
6 | N[C@@H](Cc1cc(-c2ccc(Cl)cc2Cl)cc(CP(=O)(O)O)c1O)C(=O)O | 160 µM | 270 µM | 400 µM | > 600 µM | 220 µM | 77 µM | 158 µM | – | –
7 | CCOc1ccccc1CNC(=O)c1cc2occc2n1C | > 600 µM | – | – | – | – | – | – | – | –
8 | CCOC(=O)SC1=N/C(=C/c2ccc(N(C)C)cc2)C(=O)S1 | 60 µM | < 1 µM | 8 µM | 200 µM | > 600 µM | < 1 µM | 73 µM | > 600 µM | –
9 | C[C@H]1[C@H]2C=C[C@@H]1[C@@H](C(=O)O)[C@@H]2c1c2ccc(=O)c(O)c-2oc2c(O)c(O)ccc12 | 70 µM | 67 µM | > 600 µM | 18 µM | > 600 µM | 95 µM | 45 µM | 45 µM | –
10 | CC(C)(C)OC(=O)NCCc1nnc(S(=O)(=O)Cc2ccc(Cl)cc2Cl)o1 | < 1 µM | < 1 µM | < 1 µM | > 600 µM | < 1 µM | 95 µM | 470 µM | – | –
11 | CC(C)(C)OC(=O)NCc1nnc(S(=O)(=O)Cc2ccc(Cl)cc2Cl)o1 | < 1 µM | < 1 µM | < 1 µM | > 600 µM | < 1 µM | 95 µM | 410 µM | > 600 µM | –
12 | O=c1oc2c(O)c(O)cc3c(=O)oc4c(O)c(O)cc1c4c23 [ELLAGIC ACID] | 146 µM | 470 µM | < 600 µM | 55 µM | > 600 µM | 64 µM | 220 µM | 106 µM | –
13 | CC(C)[C@H](NC(=O)OC(C)(C)C)c1nnc(S(=O)(=O)Cc2c(F)cccc2Cl)o1 (stereo in doubt; 1) | < 1 µM | < 1 µM | < 1 µM | > 600 µM | < 1 µM | < 1 µM | < 1 µM | > 600 µM | –
14 | COc1ccc(-c2cc(C(=O)NCc3ccccc3)no2)cc1OC | > 600 µM | > 600 µM | – | – | – | – | – | – | –
15 | CC(C)CC(C(=O)O)N1C(=O)c2ccc(C(=O)O)cc2C1=O (racemic) | – | – | – | – | – | – | – | – | 1200 µM
16 | Cc1occc1C(=O)n1nnc2ccccc21 | 20 µM | < 1 µM | < 1 µM | 65 µM | 38 µM | 106 µM | < 600 µM | > 600 µM | –
17 | S=C(S)OC1CC2CC1C1CCCC21 (stereo not drawn) | 270 µM | 270 µM | > 600 µM | > 600 µM | > 600 µM | 15 µM | > 600 µM | – | –
18 | O=C(O)CN1C(=O)c2ccc(C(=O)O)cc2C1=O | – | – | – | – | – | – | – | – | 6900 µM
19 | COc1cccc(-c2nccc(-n3ccnc3)n2)c1 | > 600 µM | > 600 µM | – | – | – | – | – | – | –
20 | N#Cc1cccc(-c2nc(NCc3cccnc3)c3ccccc3n2)c1 | > 600 µM | > 600 µM | – | – | – | – | – | – | –
21 | COc1cccc2cc(C(=O)n3ccc(C)n3)c(=O)oc12 | 25 µM | 70 µM | 70 µM | > 600 µM | 20 µM | 120 µM | 106 µM | – | –
22 | CC(C)C[C@H](N)c1nnc(S(=O)(=O)Cc2ccc(F)cc2)o1 | 600 µM | 270 µM | 170 µM | > 600 µM | 600 µM | – | – | – | –
23 | CS(=O)(=O)N1CCC(C(=O)N2CCC(Cc3ccccc3)CC2)CC1 | > 600 µM | > 600 µM | > 600 µM | – | > 600 µM | – | – | – | –
24 | O=C(O)c1ccc2c(c1)C(=O)N([C@H](Cc1ccc3ccccc3c1)C(=O)O)C2=O | – | – | – | – | – | – | – | – | 14 µM
25 | O=C(O)c1ccc2c(c1)C(=O)N(CCc1ccc(O)cc1)C2=O | – | – | – | – | – | – | – | – | 360 µM
26 | O=C(O)c1ccc2c(c1)C(=O)N(C(Cc1ccccc1)C(=O)O)C2=O (racemic) | – | – | – | – | – | – | – | – | 210 µM
27 | O=C(O)c1ccc2c(c1)C(=O)N([C@H](Cc1c[nH]c3ccccc13)C(=O)O)C2=O | – | – | – | – | – | – | – | – | 17 µM

The remaining lines, values ahead:

Row | IC50 [1] | IC50 [2] | IC50 [3] | IC50 [4] | IC50 [5] | IC50 (Cruzipain [6]) | IC50 (Cruzipain [7]) | IC50 [8] | Ki [1] | Compound
28 | 43 µM | – | – | – | 58 µM | < 600 µM | < 600 µM | – | – | CCOC(=O)/C(C(C)=O)=C1\OC(=O)c2ccccc21
29 | 95 µM | 570 µM | > 600 µM | 15 µM | > 600 µM | < 1 µM | > 600 µM | > 600 µM | – | Cc1ccc(C)n1C(Cc1ccccc1)C(=O)O (stereo not drawn)
30 | > 600 µM | > 600 µM | – | – | – | – | – | – | – | CN(C)C/C=C(\c1ccc(Br)cc1)c1cccnc1
31 | > 600 µM | > 600 µM | – | – | – | – | – | – | – | CC1=C/C(=C\c2ccc3c(c2)OCO3)C(=O)S1
32 | 55 µM | 37 µM | 37 µM | – | 43 µM | 70 µM | 90 µM | – | – | O=C(Oc1cccnc1)c1cc2ccccc2oc1=O
33 | – | – | – | – | – | – | – | – | 158 µM | O=C(O)c1ccc2c(c1)C(=O)N([C@@H](Cc1ccc(O)cc1)C(=O)O)C2=O
34 | – | > 10000 µM | – | – | 210 µM | > 10000 µM | > 10000 µM | – | 140 µM | O=C(O)c1ccc2c(c1)C(=O)N(C(Cc1ccc(O)cc1)C(=O)O)C2=O (racemic)
35 | > 600 µM | > 600 µM | – | – | – | – | – | – | – | c1cc2c3c(c1)c1c(n3CCNC2)CCCC1
36 | 120 µM | 184 µM | > 600 µM | 5 µM | > 600 µM | 53 µM | 28 µM | 30 µM | – | O=C(O)C1=CC(=C(c2ccc(O)c(C(=O)O)c2)c2ccc(O)c(C(=O)O)c2)C=CC1=O [AURINTRICARBOXYLIC ACID]
37 | > 600 µM | > 600 µM | > 600 µM | – | > 600 µM | 73 µM | 170 µM | – | – | O=C(CC1(O)C(=O)Nc2cc(Cl)cc(Cl)c21)c1ccccc1O (stereo not drawn)
38 | 22 µM | < 1 µM | > 600 µM | 5 µM | > 600 µM | < 1 µM | 120 µM | 106 µM | – | CCOC(=O)C1=C(c2ccccc2)NC(SCC(=O)Nc2ccc(C)cc2)=C(C#N)C1c1ccco1 (stereo not drawn)
39 | – | – | – | – | – | – | – | – | 41 µM | O=C(O)c1ccc2c(c1)C(=O)N([C@H](Cc1cccc3ccccc13)c1nnn[nH]1)C2=O
40 | – | – | – | – | – | < 1 µM | < 1 µM | – | – | CC(C)[C@H](NC(=O)OC(C)(C)C)c1nnc(S(=O)(=O)Cc2c(F)cccc2Cl)o1 (stereo in doubt)
41 | 15 µM | < 1 µM | > 600 µM | > 600 µM | 95 µM | > 600 µM | > 600 µM | – | – | CCCC12CN(C(=O)c3ccc(OC)cc3)CC(C)(CN(C(=O)c3ccc(OC)cc3)C1)C2=O
42 | > 600 µM | – | – | – | – | – | – | – | – | COc1cc2c(=O)n(Cc3ccco3)c(=O)n(CC(=O)c3cccc(Br)c3)c2cc1OC

Reference: ChEMBL document CHEMBL1142414, “Comprehensive mechanistic analysis of hits from high-throughput and docking screens against beta-lactamase” (J Med Chem, 2008)
